Data published in ChEMBL document CHEMBL5678798 (Clin Cancer Res, 2009).
pIC50: −log10 of the molar value. Active and inactive are the calls of the source. The rule behind the calls is not given here.

Key:
[1] = target: Protein-tyrosine kinase 6 (Homo sapiens) (UniProt Q13882); assay: Inhibition of N-terminal His6-tagged recombinant full-length human BRK expressed in baculovirus infected Sf21 cells at 0.3 uM by filter binding assay relative to control
How it was run: (§1)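 Outsourced single-concentration screen in a commercial panel of 233 protein kinases, run as radiometric filter-binding activity assays. Test agent was tested at 0.3 or 3 µmol/L, as given in each line, from a 10 mmol/L DMSO stock. Activity is expressed as percent inhibition relative to control.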

[2] = target: RAC-beta serine/threonine-protein kinase (Homo sapiens, UniProt P31751); assay: Inhibition of AKT2 (unknown origin)
[3] = Antiproliferative activity against human TC71 cells assessed as reduction in cell viability after 72 hrs by CellTiter-Glo assay; assay type: functional, cell-based; settings: TC-71, 72 h
How it was run: (§2)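 Cells seeded in 96-well plates, left overnight at 37°C, then exposed to a range of test concentrations for 72 h. Viability read by CellTiter-Glo luminescence; IC50 from four-parameter curve fit. Lines kept at 37°C, 5% CO2, in recommended growth medium.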

[4] = target: Tyrosine-protein kinase Fyn (Homo sapiens, UniProt P06241); assay: Inhibition of FYN (unknown origin)
[5] = target: Serine/threonine-protein kinase Nek3 (Homo sapiens) (UniProt P51956); assay: Inhibition of N-terminal 6His-tagged recombinant full length human NEK3 expressed in baculovirus infected Sf21 cells at 3 uM by filter binding assay relative to control
How it was run: (§3)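 KinaseProfiler panel of 233 kinases: radiometric filter-binding activity assays with compound at 0.3 or 3 µmol/L. Read-out is percent inhibition.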

[6] = target: Cytoplasmic tyrosine-protein kinase BMX (Homo sapiens, UniProt P51813); assay: Inhibition of N-terminal His6-tagged recombinant full-length human BMX expressed in baculovirus infected Sf21 cells by filter binding assay
[7] = target: Tyrosine-protein kinase JAK3 (Homo sapiens, UniProt P52333); assay: Inhibition of JAK3 (unknown origin)
[8] = target: PAS domain-containing serine/threonine-protein kinase (Homo sapiens, UniProt Q96RG2); assay: Inhibition of human PASK by filter binding assay
[9] = target: Cyclin-dependent kinase 16 (Homo sapiens, UniProt Q00536); assay: Inhibition of PCTAIRE1 (unknown origin)
[10] = target: Insulin receptor (Mus musculus) (UniProt P15208); settings: CD-1, dose >= 30.0 mg/kg, route po, time 4.25 hrs
[11] = In vivo inhibition of IGF1R in mouse NIH-3T3/LISN cells xenografted in IGF1-stimulated nu/nu CD-1 mouse assessed as reduction in IGF1R phosphorylation at 3 umol/L blood compound concentration pretreated for 1 to 72 hrs followed by IGF1 stimulation and measured after 10 min by […] relative to control; assay type: functional; settings: dose 3 µmol/L; time 60-4330 min; at 3 µM
[12] = target: Rho-associated protein kinase 1 (Homo sapiens, UniProt Q13464); assay: Inhibition of ROCK1 (unknown origin)
[13] = target: Tyrosine-protein kinase Lck (Homo sapiens, UniProt P06239); assay: Inhibition of LCK (unknown origin)
[14] = target: Death-associated protein kinase 2 (Homo sapiens) (UniProt Q9UIK4); assay: Inhibition of N-terminal GST-tagged recombinant human full length DAPK2 expressed in baculovirus infected Sf21 cells at 0.3 uM by filter binding assay relative to control; how it was run: as §1
[15] = target: Fibroblast growth factor receptor 3 (Homo sapiens) (UniProt P22607); assay: Inhibition of N-terminal His6-tagged recombinant human FGFR3 (447 to 761 residues) expressed in Sf21 cells at 3 uM by filter binding assay relative to control
[16] = target: Serine/threonine-protein kinase pim-1 (Homo sapiens) (UniProt P11309); assay: Inhibition of N-terminal GST-tagged recombinant human full-length Pim-1 expressed in Escherichia coli cells at 3 uM by filter binding assay relative to control; how it was run: as §1
[17] = target: Homeodomain-interacting protein kinase 3 (Homo sapiens) (UniProt Q9H422); assay: Inhibition of N-terminal 6His-tagged recombinant human HIPK3 (161 to 562 residues) expressed in baculovirus infected Sf21 cells at 0.3 uM by filter binding assay relative to control; how it was run: as §1
[18] = Toxicity in nu/nu CD-1 mouse xenografted with human HT-29 cells assessed as reduction in body weight at 30 mg/kg, po for 21 days relative to control; assay type: organism-based; settings: in vivo, 504 h, time 21 day
[19] = target: Serine/threonine-protein kinase TBK1 (Homo sapiens) (UniProt Q9UHD2); assay: Inhibition of N-terminal His6-tagged recombinant full-length human TBK1 expressed in baculovirus infected Sf21 cells at 3 uM by filter binding assay relative to control; how it was run: as §1
[20] = Antiproliferative activity against human SR-786 cells assessed as reduction in cell viability after 72 hrs by CellTiter-Glo assay; assay type: functional, cell-based; settings: SR-786, 72 h; how it was run: as §2
[21] = target: LIM domain kinase 1 (Homo sapiens) (UniProt P53667); assay: Inhibition of N-terminal 6His-tagged recombinant human LIMK1 (285 to 638 residues) expressed in baculovirus infected Sf21 cells at 3 uM by filter binding assay relative to control; how it was run: as §1
[22] = target: Serine/threonine-protein kinase D1 (Homo sapiens) (UniProt Q15139); assay: Inhibition of N-terminal His6-tagged recombinant full-length human PKCmu expressed in Sf21 cells at 3 uM by filter binding assay relative to control; how it was run: as §1
[23] = target: Insulin receptor (Mus musculus) (UniProt P15208); settings: CD-1, dose 30.0 mg/kg, route po, time 21.0 day
[24] = target: cGMP-dependent protein kinase 1 (Homo sapiens) (UniProt Q13976); assay: Inhibition of N-terminal 6His-tagged recombinant full-length human PKG1beta expressed in baculovirus infected Sf21 cells at 3 uM by filter binding assay relative to control; how it was run: as §3
[25] = target: Phosphatidylinositol 4,5-bisphosphate 3-kinase catalytic subunit alpha isoform (Homo sapiens, UniProt P42336); assay: Inhibition of PI3Kalpha (unknown origin)
[26] = target: Serine/threonine-protein kinase B-raf (Homo sapiens, UniProt P15056, V600E); assay: Inhibition of B-Raf V600E mutant (unknown origin)
COLO 205 = assay: Antitumor activity against human COLO 205 cells xenografted in nu/nu CD-1 mouse assessed as reduction in tumor growth at 30 mg/kg, po for 21 days relative to control; assay type: functional; settings: COLO 205, 504 h, time 21 day, read-out: TGI
How it was run: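 Exponentially growing cells implanted s.c. in the right flank of 8–10-wk-old female athymic nu/nu CD-1 mice. At 150–200 mm3, block-randomized by tumor size into groups of eight. Oral dosing once or twice daily for 21 d; vehicle 20% sulfobutylether-β-cyclodextrin, pH 3.5. Calipers twice weekly; volume = length×width²/2. Growth inhibition = 100×[1 − treated growth/vehicle growth].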

[27] = target: Homeodomain-interacting protein kinase 2 (Homo sapiens) (UniProt Q9H2X6); assay: Inhibition of N-terminal His6-tagged recombinant human HIPK2 (165 to 564 residues) expressed in baculovirus infected Sf21 cells at 3 uM by filter binding assay relative to control
Sequence of Homeodomain-interacting protein kinase 2 (Homo sapiens) (Q9H2X6 whole entry, looked up, the tested form may be a part): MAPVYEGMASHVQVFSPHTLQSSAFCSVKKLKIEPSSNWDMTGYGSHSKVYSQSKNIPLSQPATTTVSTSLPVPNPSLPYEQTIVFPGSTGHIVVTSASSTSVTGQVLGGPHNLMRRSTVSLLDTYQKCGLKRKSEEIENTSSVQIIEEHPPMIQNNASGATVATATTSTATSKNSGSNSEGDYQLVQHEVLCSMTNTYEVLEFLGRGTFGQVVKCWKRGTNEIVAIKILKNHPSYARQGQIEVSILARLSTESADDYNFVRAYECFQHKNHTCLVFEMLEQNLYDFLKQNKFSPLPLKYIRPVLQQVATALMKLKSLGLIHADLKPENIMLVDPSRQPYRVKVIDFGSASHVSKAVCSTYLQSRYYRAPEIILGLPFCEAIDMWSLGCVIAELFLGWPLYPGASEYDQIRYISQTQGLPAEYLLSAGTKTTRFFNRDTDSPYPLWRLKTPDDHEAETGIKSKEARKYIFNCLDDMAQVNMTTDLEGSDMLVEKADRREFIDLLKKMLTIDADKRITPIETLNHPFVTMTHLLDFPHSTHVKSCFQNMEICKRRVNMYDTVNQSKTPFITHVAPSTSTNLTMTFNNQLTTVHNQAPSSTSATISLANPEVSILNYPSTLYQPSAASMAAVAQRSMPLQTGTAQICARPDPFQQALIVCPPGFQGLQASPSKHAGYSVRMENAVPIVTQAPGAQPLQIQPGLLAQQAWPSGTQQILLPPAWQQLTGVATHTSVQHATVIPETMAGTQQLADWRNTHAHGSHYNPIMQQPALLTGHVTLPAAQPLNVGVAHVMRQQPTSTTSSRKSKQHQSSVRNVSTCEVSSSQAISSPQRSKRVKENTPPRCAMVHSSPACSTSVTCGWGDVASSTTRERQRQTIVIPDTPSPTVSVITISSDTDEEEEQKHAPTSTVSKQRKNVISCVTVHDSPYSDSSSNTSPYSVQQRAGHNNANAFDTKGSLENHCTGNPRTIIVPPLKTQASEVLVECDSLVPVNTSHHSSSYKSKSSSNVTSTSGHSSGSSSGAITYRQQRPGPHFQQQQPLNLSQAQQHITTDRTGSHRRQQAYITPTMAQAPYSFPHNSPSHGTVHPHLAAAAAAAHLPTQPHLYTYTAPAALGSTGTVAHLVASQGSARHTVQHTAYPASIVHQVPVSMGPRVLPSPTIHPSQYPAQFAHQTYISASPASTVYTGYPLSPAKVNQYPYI

Sequence of Insulin receptor (Mus musculus) (P15208 28-748 limits assumed): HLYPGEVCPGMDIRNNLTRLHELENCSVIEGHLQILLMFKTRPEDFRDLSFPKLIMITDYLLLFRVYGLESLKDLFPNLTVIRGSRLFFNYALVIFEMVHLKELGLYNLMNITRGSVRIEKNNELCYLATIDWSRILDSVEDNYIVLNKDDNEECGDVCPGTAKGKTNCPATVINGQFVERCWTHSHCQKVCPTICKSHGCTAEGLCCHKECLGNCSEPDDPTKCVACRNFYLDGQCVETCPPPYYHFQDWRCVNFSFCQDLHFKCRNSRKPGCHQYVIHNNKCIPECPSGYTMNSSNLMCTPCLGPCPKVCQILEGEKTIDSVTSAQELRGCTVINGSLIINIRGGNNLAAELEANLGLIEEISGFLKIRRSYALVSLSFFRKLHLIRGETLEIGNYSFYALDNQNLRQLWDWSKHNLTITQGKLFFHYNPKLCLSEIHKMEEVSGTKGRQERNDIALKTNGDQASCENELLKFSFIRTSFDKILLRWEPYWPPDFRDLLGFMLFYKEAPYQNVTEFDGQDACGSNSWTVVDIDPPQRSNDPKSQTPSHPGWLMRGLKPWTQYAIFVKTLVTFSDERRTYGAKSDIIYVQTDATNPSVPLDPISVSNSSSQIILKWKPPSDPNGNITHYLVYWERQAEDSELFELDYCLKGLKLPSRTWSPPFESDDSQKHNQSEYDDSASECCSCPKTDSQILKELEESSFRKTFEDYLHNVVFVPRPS
Sequence of Insulin receptor (Mus musculus) (P15208 753-1372 limits assumed): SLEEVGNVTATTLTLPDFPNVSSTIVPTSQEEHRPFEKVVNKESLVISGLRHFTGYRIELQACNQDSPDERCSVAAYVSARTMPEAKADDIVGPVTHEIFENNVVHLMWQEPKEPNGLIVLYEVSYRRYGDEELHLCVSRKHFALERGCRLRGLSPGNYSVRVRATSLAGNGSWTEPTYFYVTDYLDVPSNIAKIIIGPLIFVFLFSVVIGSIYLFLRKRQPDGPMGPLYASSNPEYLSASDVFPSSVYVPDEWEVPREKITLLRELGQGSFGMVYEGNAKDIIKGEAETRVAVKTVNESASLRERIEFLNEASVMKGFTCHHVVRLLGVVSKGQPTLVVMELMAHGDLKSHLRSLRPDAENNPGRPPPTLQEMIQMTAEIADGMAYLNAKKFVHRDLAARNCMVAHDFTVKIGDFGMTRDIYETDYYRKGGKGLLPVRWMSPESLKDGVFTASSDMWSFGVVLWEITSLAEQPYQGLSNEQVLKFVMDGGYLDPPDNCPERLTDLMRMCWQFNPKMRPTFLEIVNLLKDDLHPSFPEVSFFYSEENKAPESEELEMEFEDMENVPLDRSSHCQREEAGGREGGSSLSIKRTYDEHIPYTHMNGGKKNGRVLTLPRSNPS
Sequence of RAC-beta serine/threonine-protein kinase (P31751 whole entry): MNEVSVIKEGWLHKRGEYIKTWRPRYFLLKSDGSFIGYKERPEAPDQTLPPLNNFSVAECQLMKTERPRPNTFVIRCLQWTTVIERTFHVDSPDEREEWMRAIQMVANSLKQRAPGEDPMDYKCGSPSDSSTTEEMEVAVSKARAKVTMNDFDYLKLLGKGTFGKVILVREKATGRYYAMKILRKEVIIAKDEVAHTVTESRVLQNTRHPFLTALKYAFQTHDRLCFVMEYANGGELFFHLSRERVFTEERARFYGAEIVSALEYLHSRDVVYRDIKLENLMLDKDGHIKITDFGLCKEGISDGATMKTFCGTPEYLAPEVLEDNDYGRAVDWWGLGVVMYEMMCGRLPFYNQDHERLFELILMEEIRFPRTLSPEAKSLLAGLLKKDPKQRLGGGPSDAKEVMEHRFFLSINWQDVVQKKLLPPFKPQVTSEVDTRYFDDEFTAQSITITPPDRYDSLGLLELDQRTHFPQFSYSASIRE
Sequence of LIM domain kinase 1 (Homo sapiens) (P53667 whole entry, looked up, the tested form may be a part): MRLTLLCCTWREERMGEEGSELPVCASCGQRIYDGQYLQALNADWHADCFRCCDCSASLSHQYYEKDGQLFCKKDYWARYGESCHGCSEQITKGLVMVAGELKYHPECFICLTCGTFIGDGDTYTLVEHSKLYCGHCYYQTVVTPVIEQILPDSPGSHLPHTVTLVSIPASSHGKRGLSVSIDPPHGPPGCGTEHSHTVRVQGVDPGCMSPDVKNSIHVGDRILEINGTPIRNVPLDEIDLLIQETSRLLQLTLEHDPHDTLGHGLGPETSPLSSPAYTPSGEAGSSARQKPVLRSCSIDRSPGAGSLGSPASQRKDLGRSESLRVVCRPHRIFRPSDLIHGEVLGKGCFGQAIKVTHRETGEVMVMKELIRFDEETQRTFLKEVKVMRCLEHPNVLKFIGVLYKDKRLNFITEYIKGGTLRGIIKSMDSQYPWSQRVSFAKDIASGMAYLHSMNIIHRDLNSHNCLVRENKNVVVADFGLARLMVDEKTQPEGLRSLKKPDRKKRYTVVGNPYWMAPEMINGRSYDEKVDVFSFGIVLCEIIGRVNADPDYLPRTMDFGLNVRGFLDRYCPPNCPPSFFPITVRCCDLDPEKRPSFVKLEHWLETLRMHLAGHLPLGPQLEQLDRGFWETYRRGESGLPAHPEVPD
Sequence of Tyrosine-protein kinase Fyn (P06241 whole entry): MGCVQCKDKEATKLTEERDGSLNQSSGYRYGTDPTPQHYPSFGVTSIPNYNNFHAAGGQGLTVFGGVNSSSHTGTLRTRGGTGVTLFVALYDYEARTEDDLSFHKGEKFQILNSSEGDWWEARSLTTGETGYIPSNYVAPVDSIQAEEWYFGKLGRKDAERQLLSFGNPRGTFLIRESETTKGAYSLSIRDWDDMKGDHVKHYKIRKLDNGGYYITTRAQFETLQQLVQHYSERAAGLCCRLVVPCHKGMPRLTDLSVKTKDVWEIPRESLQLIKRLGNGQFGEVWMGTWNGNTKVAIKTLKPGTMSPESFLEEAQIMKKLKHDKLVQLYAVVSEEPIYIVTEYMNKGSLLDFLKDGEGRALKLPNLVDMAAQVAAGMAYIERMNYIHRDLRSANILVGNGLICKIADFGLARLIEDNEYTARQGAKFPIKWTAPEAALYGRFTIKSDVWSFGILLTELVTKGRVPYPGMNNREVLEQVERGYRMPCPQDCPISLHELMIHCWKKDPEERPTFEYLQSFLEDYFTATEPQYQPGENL
Sequence of Serine/threonine-protein kinase pim-1 (Homo sapiens) (P11309 whole entry, looked up, the tested form may be a part): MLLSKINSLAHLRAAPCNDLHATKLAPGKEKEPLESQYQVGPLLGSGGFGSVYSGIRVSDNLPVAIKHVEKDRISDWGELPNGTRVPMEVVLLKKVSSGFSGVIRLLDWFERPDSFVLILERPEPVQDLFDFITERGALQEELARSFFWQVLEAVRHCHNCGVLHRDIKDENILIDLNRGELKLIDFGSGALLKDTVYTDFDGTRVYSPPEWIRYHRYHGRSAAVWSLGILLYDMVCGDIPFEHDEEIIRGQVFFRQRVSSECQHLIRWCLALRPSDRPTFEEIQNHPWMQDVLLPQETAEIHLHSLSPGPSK
Sequence of Serine/threonine-protein kinase Nek3 (Homo sapiens) (P51956 whole entry): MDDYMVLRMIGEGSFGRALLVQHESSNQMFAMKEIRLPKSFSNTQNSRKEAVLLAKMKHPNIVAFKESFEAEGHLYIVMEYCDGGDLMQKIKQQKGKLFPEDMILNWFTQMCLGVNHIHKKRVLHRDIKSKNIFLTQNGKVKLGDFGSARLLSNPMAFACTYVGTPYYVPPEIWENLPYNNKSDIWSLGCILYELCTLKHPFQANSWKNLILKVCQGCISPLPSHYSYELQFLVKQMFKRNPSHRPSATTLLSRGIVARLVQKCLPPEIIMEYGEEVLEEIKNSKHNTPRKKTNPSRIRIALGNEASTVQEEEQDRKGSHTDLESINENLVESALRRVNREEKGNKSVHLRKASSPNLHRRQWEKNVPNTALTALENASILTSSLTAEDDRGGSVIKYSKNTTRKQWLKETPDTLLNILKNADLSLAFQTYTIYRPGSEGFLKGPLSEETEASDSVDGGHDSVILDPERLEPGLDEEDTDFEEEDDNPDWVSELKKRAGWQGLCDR

Question: With `CCc1cc(Nc2nccc(-c3c(-c4ccc(OC)c(C(=O)Nc5c(F)cccc5F)c4)nc4ccccn34)n2)c(OC)cc1N1CCC(N2CCN(S(C)(=O)=O)CC2)CC1` as the molecule, how does the inhibition [1] read?
Answer: 25%

Question: And the pIC50 [2]?
Answer: < 5.00

Question: What about the pIC50 [3] of the same molecule?
Answer: 7.46

Question: What about the pIC50 [4] of the same molecule?
Answer: 5.20

Question: What about the inhibition [5] of the same molecule?
Answer: 16%

Question: What about the pIC50 [6] of the same molecule?
Answer: 5.92

Question: And the pIC50 [7]?
Answer: 4.89

Question: And the pIC50 [8]?
Answer: 5.36

Question: What about the pIC50 [9] of the same molecule?
Answer: < 5.00

Question: What about the inhibition [10] of the same molecule?
Answer: Dose-Dependent Effect

Question: What about the “inhibition (INH)” value [11] of the same molecule?
Answer: >90%

Question: What about the pIC50 [12] of the same molecule?
Answer: < 5.00

Question: What about the pIC50 [13] of the same molecule?
Answer: 5.10

Question: And the inhibition [14]?
Answer: 1%

Question: What about the inhibition [15] of the same molecule?
Answer: 25%

Question: And the inhibition [16]?
Answer: 25%

Question: And the inhibition [17]?
Answer: 1%

Question: And the Activity [18]?
Answer: Non-Toxic

Question: And the inhibition [19]?
Answer: 22%

Question: What about the pIC50 [20] of the same molecule?
Answer: < 4.52

Question: What about the inhibition [21] of the same molecule?
Answer: 18%

Question: What about the inhibition [22] of the same molecule?
Answer: 1%

Question: What about the inhibition [23] of the same molecule?
Answer: inactive

Question: And the inhibition [24]?
Answer: 32%

Question: What about the pIC50 [25] of the same molecule?
Answer: < 5.00

Question: What about the pIC50 [26] of the same molecule?
Answer: < 5.70

Question: And the inhibition in vivo at 30 mg/kg (COLO 205)?
Answer: 75%

Question: What about the inhibition [27] of the same molecule?
Answer: 4%
